Measurements from ChEMBL document CHEMBL4043092, “Neuroprotective and Antineuroinflammatory Effects of Hydroxyl-Functionalized Stilbenes and 2-Arylbenzo[b]furans” (J Med Chem, 2017).

How the values were obtained:
[1] = Anti-inflammatory activity in Sprague-Dawley rat primary mixed glial cells assessed as inhibition of LPS-induced NO production at 50 uM pretreated for 2 hrs followed by LPS addition measured after 48 hrs by Griess assay (reference value: 100%); format: functional, Primary glial cell; design: scale not given: the % may be the effect or the level left
Cortical neurone [2] = test: Neuroprotective activity against fibril amyloid beta (25 to 35)-induced cell death in Sprague-Dawley rat 5 day old neonatal primary cortical neurons assessed as cell death at maximum non toxic concentration pretreated for 2 hrs followed by 10 uM fibril amyloid beta (25 to 35) addition measured after 48 hrs by MTT assay (reference value: 39.20 +/- 0.88%); format: functional
Method in brief: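 Rat cortical neurons from pups, papain-dissociated, cytosine arabinoside (5 μM, 1 day) to remove non-neuronal cells, used at DIV5. Vehicle 0.1% DMSO or compound pretreatment before fAβ25–35 (aged 1 week at 37 °C). Viability by MTT reduction: 0.5 mg/mL for 1 h, formazan dissolved in DMSO, OD600. Mean ± SD of three independent experiments.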

Cortical neurone [3] = test: Neuroprotective activity against glutamate-induced cell death in Sprague-Dawley rat 10 days old neonatal primary cortical neurons assessed as cell death at maximum non toxic concentration pretreated for 2 hrs followed by 30 uM glutamate addition measured after 24 hrs by MTT assay (reference value: 41.22 +/- 3.40%); format: functional
[4] = Antioxidant activity assessed as ABTS radical cation scavenging activity by measuring trolox equivalents by spectrophotometric analysis; format: functional
Cortical neurone [5] = test: Neuroprotective activity against fibril amyloid beta (25 to 35)-induced cell death in Sprague-Dawley rat 5 days old neonatal primary cortical neurons assessed as increase in cell viability pretreated for 2 hrs followed by 10 uM fibril amyloid beta (25 to 35) addition measured after 48 hrs by MTT assay; format: functional, cell-based
Method in brief: (§1)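 Cortical neurons pretreated 2 h with vehicle (0.1% DMSO) or compound at maximum nontoxic concentration. Then exposed at DIV5 to fibrillar Aβ25–35 (10 μM, 48 h) or at DIV10 to glutamate (30 μM, 24 h). MTT 0.5 mg/mL for 1 h, formazan dissolved in DMSO, OD read at 600 nm. Mean ± SD of three independent experiments.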

Cortical neurone [6] = test: Neuroprotective activity against glutamate-induced cell death in Sprague-Dawley rat 10 days old neonatal primary cortical neurons assessed as increase in cell viability pretreated for 2 hrs followed by 30 uM glutamate addition measured after 24 hrs by MTT assay; format: functional, cell-based; method in brief: as §1
[7] = Anti-inflammatory activity in Sprague-Dawley rat primary mixed glial cells assessed as inhibition of LPS-induced NO production pretreated for 2 hrs followed by LPS addition measured after 48 hrs by Griess assay; format: functional, cell-based; details: Glial cell
Method in brief: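 Mixed cortical glia kept 3 days in DMEM/F12 with 10% FBS, medium changed, 4 more days, then 9 days in Neurobasal/B27 (16 days total). Cultures activated 2 days after medium refresh with 100 ng/mL LPS for 48 h, with compound at maximum nontoxic concentration. Medium nitrite read by Griess reagent at 540 nm against NaNO2 standard. Mean ± SD, three independent experiments.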

What does the source list for CCOC(=O)/C=C/c1cc2c(cc1/C=C/c1cc(OC)c(OC)c(OC)c1)OCO2?
Activity [1]: 127.76%; Activity (Cortical neurone [2]): 41.76%; Activity (Cortical neurone [3]): 43.95%

What does the source list for CCOC(=O)/C=C/c1ccc(OC)c(O)c1/C=C/c1ccc(OC)c(OC)c1?
Activity [1]: 106.26%; Activity (Cortical neurone [2]): 38.07%; Activity (Cortical neurone [3]): 44.3%

For O=C(O)/C=C/c1ccc(O)c2c1C=Cc1cc(O)c(O)cc1O2 [TOURNEFOLIC ACID B], which Activity [1] is on record?
Its Activity is 98.77%.

And the Activity (Cortical neurone [2])?
The Activity was 24.66%.

What about the Activity [4] of the same compound?
The Activity was 1.27 mMequiv.

And the EC50 (Cortical neurone [5])?
Its EC50 is 35.7 µM.

And the Activity (Cortical neurone [3])?
Its Activity is 42.43%.

For COc1ccc(Br)c2cc(-c3ccc4c(c3)OCO4)oc12, which Activity [1] is on record?
The Activity was 202.71%.

And the Activity (Cortical neurone [2])?
The Activity was 43.98%.

What about the Activity (Cortical neurone [3]) of the same compound?
The Activity was 46.84%.

Which Activity [1] does the source give for CCOC(=O)/C=C/c1c(/C=C/c2ccc(OC)cc2)cc(OC)c(OC)c1OC here?
Its Activity is 59.11%.

And the Activity (Cortical neurone [2])?
The Activity was 36.93%.

What about the Activity (Cortical neurone [3]) of the same compound?
The Activity was 41.07%.

Which results are given for COc1cc(/C=C/c2ccc3c(c2)OCO3)cc(OC)c1OC?
Activity [1]: 83.73%; Activity (Cortical neurone [2]): 45.46%; Activity (Cortical neurone [3]): 36.43%

Which Activity [1] does the source give for COc1cc(Br)cc(/C=C/c2ccc3c(c2)OCO3)c1O here?
The Activity was 48.79%.

And the EC50 (Cortical neurone [6])?
The EC50 was greater than 20 µM.

What about the Activity (Cortical neurone [2]) of the same compound?
Its Activity is 45.74%.

What about the EC50 [7] of the same compound?
The EC50 was 84.8 µM.

And the EC50 (Cortical neurone [5])?
The EC50 was greater than 10 µM.

And the Activity (Cortical neurone [3])?
The Activity was 45.69%.

Which results are given for COc1cc(Br)c(/C=C/c2cc(Br)cc(OC)c2O)cc1OC?
Activity [1]: 94.57%; Activity (Cortical neurone [2]): 38.78%; Activity (Cortical neurone [3]): 41.17%

With CCOC(=O)/C=C/c1ccc(/C=C/c2cc(OC)c(OC)c(OC)c2)cc1 as the compound, how does the Activity [1] read?
The Activity was 91.44%.

What about the Activity (Cortical neurone [2]) of the same compound?
The Activity was 44.43%.

What about the Activity (Cortical neurone [3]) of the same compound?
The Activity was 44.56%.

With Oc1ccc(-c2cc3cc(Br)cc(O)c3o2)cc1 as the compound, how does the Activity [1] read?
The Activity was 101.84%.

And the Activity (Cortical neurone [2])?
The Activity was 30.1%.

What about the Activity (Cortical neurone [3]) of the same compound?
The Activity was 33.02%.

What does the source list for COc1cc(Br)c(/C=C/c2cccc(OC)c2O)cc1OC?
Activity [1]: 102.71%; Activity (Cortical neurone [2]): 39.67%; Activity (Cortical neurone [3]): 42.89%

Which Activity [1] does the source give for CCOC(=O)/C=C/c1cccc(/C=C/c2cc(OC)c(OC)c(OC)c2)c1 here?
The Activity was 75.6%.

And the Activity (Cortical neurone [2])?
The Activity was 35.98%.

What about the Activity (Cortical neurone [3]) of the same compound?
Its Activity is 43.29%.

Which Activity [1] does the source give for CCOC(=O)/C=C/c1cc(OC)c(OC)cc1/C=C/c1cc(OC)c(OC)c(OC)c1 here?
Its Activity is 123.48%.

And the Activity (Cortical neurone [2])?
Its Activity is 41.59%.

What about the Activity (Cortical neurone [3]) of the same compound?
The Activity was 39.47%.

What does the source list for Oc1cc(-c2cc3ccccc3o2)c(Br)c(O)c1O?
Activity [1]: 24.92%; EC50 (Cortical neurone [6]): > 20 µM; Activity (Cortical neurone [2]): 42.34%; Activity [4]: 0.97 mMequiv; EC50 [7]: 39.2 µM; EC50 (Cortical neurone [5]): > 20 µM; Activity (Cortical neurone [3]): 41.89%

With CCOC(=O)/C=C/c1cc2c(cc1/C=C/c1ccc(OC)cc1)OCO2 as the compound, how does the Activity [1] read?
The Activity was 74.88%.

And the Activity (Cortical neurone [2])?
Its Activity is 41.62%.

And the Activity (Cortical neurone [3])?
Its Activity is 37.28%.

With CCOC(=O)/C=C/c1cc(/C=C/c2ccc3c(c2)OCO3)c(O)c(OC)c1 as the compound, how does the Activity [1] read?
The Activity was 139.87%.

What about the Activity (Cortical neurone [2]) of the same compound?
Its Activity is 39.08%.

What about the Activity (Cortical neurone [3]) of the same compound?
The Activity was 41.26%.

Which Activity [1] does the source give for COc1ccc(/C=C/c2cc(Br)cc(OC)c2O)cc1OC here?
The Activity was 88.34%.

And the Activity (Cortical neurone [2])?
The Activity was 41.5%.

And the Activity (Cortical neurone [3])?
Its Activity is 42.09%.

For COc1cc(/C=C/c2ccccc2O)c(Br)c(OC)c1OC, which Activity [1] is on record?
Its Activity is 105.48%.

And the Activity (Cortical neurone [2])?
The Activity was 37.67%.

What about the Activity (Cortical neurone [3]) of the same compound?
The Activity was 47.1%.

With CCOC(=O)/C=C/c1cc(O)c(O)cc1-c1cc2cccc(O)c2o1 as the compound, how does the Activity [1] read?
Its Activity is 38.13%.

And the EC50 (Cortical neurone [6])?
Its EC50 is greater than 50 µM.

What about the Activity (Cortical neurone [2]) of the same compound?
The Activity was 31.58%.

What about the Activity [4] of the same compound?
The Activity was 0.2 mMequiv.

And the EC50 [7]?
Its EC50 is 82.5 µM.

And the EC50 (Cortical neurone [5])?
Its EC50 is greater than 50 µM.

And the Activity (Cortical neurone [3])?
The Activity was 43.5%.

For CCOC(=O)/C=C/c1ccc(OC)c(O)c1/C=C/c1ccc2c(c1)OCO2, which Activity [1] is on record?
Its Activity is 70.98%.

What about the EC50 (Cortical neurone [6]) of the same compound?
The EC50 was greater than 50 µM.

What about the Activity (Cortical neurone [2]) of the same compound?
The Activity was 38.17%.

What about the EC50 [7] of the same compound?
Its EC50 is 67 µM.

What about the EC50 (Cortical neurone [5]) of the same compound?
Its EC50 is greater than 50 µM.

What about the Activity (Cortical neurone [3]) of the same compound?
The Activity was 49.21%.

Which Activity [1] does the source give for COC(=O)/C=C/c1ccc(O)c2c1C=Cc1cc(O)c(O)cc1O2 here?
Its Activity is 99.63%.

What about the EC50 (Cortical neurone [6]) of the same compound?
The EC50 was greater than 50 µM.

And the Activity (Cortical neurone [2])?
Its Activity is 40.12%.

And the Activity [4]?
Its Activity is 1.48 mMequiv.

What about the Activity (Cortical neurone [3]) of the same compound?
Its Activity is 20.38%.

With CCOC(=O)/C=C/c1cc(OC)c(OC)cc1/C=C/c1cccc(OC)c1O as the compound, how does the Activity [1] read?
Its Activity is 89.35%.

What about the Activity (Cortical neurone [2]) of the same compound?
The Activity was 41.24%.

And the Activity (Cortical neurone [3])?
Its Activity is 42.73%.

What does the source list for COc1cccc(/C=C/c2ccc3c(c2)OCO3)c1O?
Activity [1]: 101%; Activity (Cortical neurone [2]): 46.98%; Activity (Cortical neurone [3]): 38.42%

For CCOC(=O)/C=C/c1ccc(OC)c(O)c1/C=C/c1cc(OC)c(OC)c(OC)c1, which Activity [1] is on record?
The Activity was 114.19%.

And the Activity (Cortical neurone [2])?
Its Activity is 42.53%.

What about the Activity (Cortical neurone [3]) of the same compound?
Its Activity is 43.06%.

Which Activity [1] does the source give for COc1ccc(/C=C/c2ccc3c(c2)OCO3)cc1O here?
Its Activity is 81.35%.

And the Activity (Cortical neurone [2])?
The Activity was 43.51%.

And the Activity (Cortical neurone [3])?
The Activity was 30.94%.

For CCOC(=O)/C=C/c1cc(OC)c(OC)cc1/C=C/c1ccccc1O, which Activity [1] is on record?
The Activity was 73.27%.

What about the Activity (Cortical neurone [2]) of the same compound?
Its Activity is 36.56%.

And the Activity (Cortical neurone [3])?
Its Activity is 43.3%.

With COc1ccc(/C=C/c2cc(C=O)cc(OC)c2O)cc1OC as the compound, how does the Activity [1] read?
Its Activity is 27.99%.

And the EC50 (Cortical neurone [6])?
The EC50 was greater than 50 µM.

What about the Activity (Cortical neurone [2]) of the same compound?
Its Activity is 48.16%.

What about the EC50 [7] of the same compound?
The EC50 was 43 µM.

And the EC50 (Cortical neurone [5])?
Its EC50 is greater than 50 µM.

What about the Activity (Cortical neurone [3]) of the same compound?
The Activity was 37.02%.

Which results are given for Oc1cc(-c2cc3cc(Br)cc(O)c3o2)cc(O)c1O?
Activity [1]: 106.67%; Activity (Cortical neurone [2]): 45.8%; Activity (Cortical neurone [3]): 43.67%

With COc1cccc(/C=C/c2ccc3c(c2)OCO3)c1OC as the compound, how does the Activity [1] read?
Its Activity is 95.92%.

And the Activity (Cortical neurone [2])?
The Activity was 38.18%.

And the Activity (Cortical neurone [3])?
The Activity was 44.02%.

Which results are given for CCOC(=O)/C=C/c1cccc(/C=C/c2cc(O)c(O)c(O)c2)c1?
Activity [1]: 26.02%; EC50 (Cortical neurone [6]): > 50 µM; Activity (Cortical neurone [2]): 41.19%; EC50 [7]: 48.9 µM; EC50 (Cortical neurone [5]): > 50 µM; Activity (Cortical neurone [3]): 42.05%

With CCOC(=O)/C=C/c1cc2c(cc1/C=C/c1cccc(OC)c1O)OCO2 as the compound, how does the Activity [1] read?
The Activity was 75.33%.

What about the Activity (Cortical neurone [2]) of the same compound?
The Activity was 41.57%.

What about the Activity (Cortical neurone [3]) of the same compound?
The Activity was 41.64%.
